Converted amounts (≈) assume the structure as drawn. The source made the active and inactive calls. The calls are words filed in the database; no cut-off is given here.
Columns and labels:
Mus musculus [1] = assay: Antiinflammatory activity in mouse assessed as inhibition of carrageenan-induced increase in paw volume at 100 mg/kg, ip administered 1 hr prior to carrageenan challenge measured after 3 hrs relative to control; assay type: functional; conditions: route intraperitoneal
Procedure, shortened: (§1)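 Mice were fasted 2 h and placed in groups of five. Controls received saline i.p. Phenylbutazone was given at 100 mg/kg i.p., curcumin at 200 mg/kg i.p., and derivatives at 200 mg/kg. After 1 h, 0.1 mL of 1% carrageenan in saline was injected subplantar into the right hind paw. Paw volume was followed by plethysmometer for 3 h, and % inhibition was calculated as (Vc − Vt)/Vc × 100.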

Escherichia coli [2] = assay: Antimicrobial activity against Escherichia coli ATCC 35218 assessed as diameter of inhibition zone at 80 uM after 24 hrs by Kirby -Baur disc diffusion method; assay type: functional; conditions: ATCC 35218, 24 h, read-out: DIZ
Procedure, shortened: (§2)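 Kirby-Bauer disc diffusion was used. Acetone stocks (160 µM) were serially doubled down to 80, 40 and 20 µM. 4 µL of each went onto 5 mm sterile paper discs, which were dried 30 min at 50 °C. Inoculum was 1.5 × 10⁸ CFU/mL diluted to 3 × 10² CFU/mL, and 50 µL was spread on Mueller-Hinton agar. After 24 h at 37 °C the inhibition-zone diameter was measured. Ciprofloxacin served as positive control.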

Trichoderma viride [3] = assay: Antifungal activity against Trichoderma viride MTCC 1107 assessed as zone of inhibition at 40 uM after 48 hrs by disc diffusion method; assay type: functional
Procedure, shortened: (§3)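 Spores from 4-day potato dextrose agar cultures, suspended in sterile water at 1.5 × 10⁵ CFU/mL. 0.2 mL was spread on potato dextrose agar. 5 mm filter-paper discs soaked with test compound were laid on the lawn. Incubation was 48 h at 28 °C, then the inhibition zone was measured in mm. Fluconazole was the positive control and acetone the negative control.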

Salmonella typhi [4] = assay: Antimicrobial activity against Salmonella typhi ATCC 23564 assessed as diameter of inhibition zone at 80 uM after 24 hrs by Kirby -Baur disc diffusion method; assay type: functional, Salmonella enterica subsp. enterica serovar Typhi; conditions: Salmonella enterica, ATCC 23564, 24 h; read-out: DIZ
Salmonella typhi [5] = assay: Antimicrobial activity against Salmonella typhi ATCC 23564 after 24 hrs by broth micro serial dilution method; assay type: functional, Salmonella enterica subsp. enterica serovar Typhi; conditions: Salmonella enterica, ATCC 23564, 24 h
Aspergillus flavus [6] = assay: Antifungal activity against Aspergillus flavus MTCC 1021 after 48 hrs; assay type: functional
Aspergillus niger [7] = assay: Antifungal activity against Aspergillus niger MTCC 1108 assessed as zone of inhibition at 80 uM after 48 hrs by disc diffusion method; assay type: functional; procedure, shortened: as §3
Pseudomonas aeruginosa [8] = assay: Antimicrobial activity against Pseudomonas aeruginosa ATCC 15499 after 24 hrs by broth micro serial dilution method; assay type: functional; conditions: ATCC 15499, 24 h
Procedure, shortened: (§4)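 This was broth microdilution in autoclaved Mueller-Hinton broth. 150 µL of compound per well was serially diluted […], and 50 µL of test organism was added. Plates were incubated 24 h at 37 °C and optical density was read.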

Salmonella typhi [9] = assay: Antimicrobial activity against Salmonella typhi ATCC 23564 assessed as diameter of inhibition zone at 40 uM after 24 hrs by Kirby -Baur disc diffusion method; assay type: functional, Salmonella enterica subsp. enterica serovar Typhi; conditions: Salmonella enterica, ATCC 23564, 24 h; read-out: DIZ
Aspergillus niger [10] = assay: Antifungal activity against Aspergillus niger MTCC 1108 after 48 hrs; assay type: functional
Escherichia coli [11] = assay: Antimicrobial activity against Escherichia coli ATCC 35218 assessed as diameter of inhibition zone at 40 uM after 24 hrs by Kirby -Baur disc diffusion method; assay type: functional; procedure, shortened: as §2
Escherichia coli [12] = assay: Antimicrobial activity against Escherichia coli ATCC 35218 after 24 hrs by broth micro serial dilution method; assay type: functional; conditions: ATCC 35218, 24 h; procedure, shortened: as §4
Staphylococcus aureus [13] = assay: Antimicrobial activity against Staphylococcus aureus ATCC 11632 after 24 hrs by broth micro serial dilution method; assay type: functional; conditions: ATCC 11632, 24 h; procedure, shortened: as §4
Staphylococcus aureus [14] = assay: Antimicrobial activity against Staphylococcus aureus ATCC 11632 assessed as diameter of inhibition zone at 80 uM after 24 hrs by Kirby -Baur disc diffusion method; assay type: functional; procedure, shortened: as §2
Escherichia coli [15] = assay: Antimicrobial activity against Escherichia coli ATCC 35218 assessed as diameter of inhibition zone at 20 uM after 24 hrs by Kirby -Baur disc diffusion method; assay type: functional; procedure, shortened: as §2
Salmonella typhi [16] = assay: Antimicrobial activity against Salmonella typhi ATCC 23564 assessed as diameter of inhibition zone at 20 uM after 24 hrs by Kirby -Baur disc diffusion method; assay type: functional; conditions: Salmonella enterica subsp. enterica serovar Typhi
Pseudomonas aeruginosa [17] = assay: Antimicrobial activity against Pseudomonas aeruginosa ATCC 15499 assessed as diameter of inhibition zone at 80 uM after 24 hrs by Kirby -Baur disc diffusion method; assay type: functional; conditions: ATCC 15499, 24 h, read-out: DIZ; procedure, shortened: as §2
Curvularia lunata [18] = assay: Antifungal activity against Curvularia lunata MTCC 581 assessed as zone of inhibition at 80 uM after 48 hrs by disc diffusion method; assay type: functional; conditions: MTCC 581, 48 h, read-out: IZ; procedure, shortened: as §3
Bacillus cereus [19] = assay: Antimicrobial activity against Bacillus cereus MTCC 7350 after 24 hrs by broth micro serial dilution method; assay type: functional; conditions: MTCC 7350, 24 h; procedure, shortened: as §4
Curvularia lunata [20] = assay: Antifungal activity against Curvularia lunata MTCC 581 assessed as zone of inhibition at 40 uM after 48 hrs by disc diffusion method; assay type: functional; conditions: MTCC 581, 48 h, read-out: IZ; procedure, shortened: as §3
Trichoderma viride [21] = assay: Antifungal activity against Trichoderma viride MTCC 1107 after 48 hrs; assay type: functional; conditions: MTCC 1107, 48 h
Trichoderma viride [22] = assay: Antifungal activity against Trichoderma viride MTCC 1107 assessed as zone of inhibition at 80 uM after 48 hrs by disc diffusion method; assay type: functional; conditions: MTCC 1107, 48 h, read-out: IZ; procedure, shortened: as §3
Curvularia lunata [23] = assay: Antifungal activity against Curvularia lunata MTCC 581 after 48 hrs; assay type: functional; conditions: MTCC 581, 48 h
Aspergillus flavus [24] = assay: Antifungal activity against Aspergillus flavus MTCC 1021 assessed as zone of inhibition at 80 uM after 48 hrs by disc diffusion method; assay type: functional; procedure, shortened: as §3
Pseudomonas aeruginosa [25] = assay: Antimicrobial activity against Pseudomonas aeruginosa ATCC 15499 assessed as diameter of inhibition zone at 20 uM after 24 hrs by Kirby -Baur disc diffusion method; assay type: functional; procedure, shortened: as §2
Pseudomonas aeruginosa [26] = assay: Antimicrobial activity against Pseudomonas aeruginosa ATCC 15499 assessed as diameter of inhibition zone at 40 uM after 24 hrs by Kirby -Baur disc diffusion method; assay type: functional; procedure, shortened: as §2
Mus musculus [27] = assay: Antiinflammatory activity in mouse assessed as inhibition of carrageenan-induced increase in paw volume at 200 mg/kg, ip administered 1 hr prior to carrageenan challenge measured after 3 hrs relative to control; assay type: functional; conditions: route intraperitoneal; procedure, shortened: as §1
Trichoderma viride [28] = assay: Antifungal activity against Trichoderma viride MTCC 1107 assessed as zone of inhibition at 20 uM after 48 hrs by disc diffusion method; assay type: functional; procedure, shortened: as §3
Bacillus cereus [29] = assay: Antimicrobial activity against Bacillus cereus MTCC 7350 assessed as diameter of inhibition zone at 80 uM after 24 hrs by Kirby -Baur disc diffusion method; assay type: functional; conditions: MTCC 7350, 24 h, read-out: DIZ; procedure, shortened: as §2
Curvularia lunata [30] = assay: Antifungal activity against Curvularia lunata MTCC 581 assessed as zone of inhibition at 20 uM after 48 hrs by disc diffusion method; assay type: functional; procedure, shortened: as §3

SMILES: CCCCC1C(=O)N(c2ccccc2)N(c2ccccc2)C1=O [PHENYLBUTAZONE]
- inhibition in vivo at 100 mg/kg (Mus musculus [1]): 70.9%

SMILES: COc1cc(/C=C/C(=O)CC(=O)/C=C/c2ccc(O)c(OC)c2)ccc1O [CURCUMIN]
- zone of inhibition at 80 µM (Escherichia coli [2]): 12 mm
- inhibition zone (IZ) (Trichoderma viride [3]): inactive
- zone of inhibition at 80 µM (Salmonella typhi [4]): 11 mm
- MIC (Salmonella typhi [5]): > 80 µM
- MIC (Aspergillus flavus [6]): inactive
- inhibition zone (IZ) (Aspergillus niger [7]): inactive
- MIC (Pseudomonas aeruginosa [8]): > 80 µM
- zone of inhibition at 40 µM (Salmonella typhi [9]): 9 mm
- MIC (Aspergillus niger [10]): inactive
- diameter of the inhibition zone (DIZ) (Escherichia coli [11]): inactive
- MIC (Escherichia coli [12]): > 80 µM
- MIC (Staphylococcus aureus [13]): 80 µM (≈ 29.5 µg/mL)
- diameter of the inhibition zone (DIZ) (Staphylococcus aureus [14]): inactive
- diameter of the inhibition zone (DIZ) (Escherichia coli [15]): inactive
- diameter of the inhibition zone (DIZ) (Salmonella typhi [16]): inactive
- zone of inhibition at 80 µM (Pseudomonas aeruginosa [17]): 11 mm
- zone of inhibition at 80 µM (Curvularia lunata [18]): 11 mm
- MIC (Bacillus cereus [19]): > 80 µM
- zone of inhibition at 40 µM (Curvularia lunata [20]): 9 mm
- MIC (Trichoderma viride [21]): > 80 µM
- zone of inhibition at 80 µM (Trichoderma viride [22]): 9 mm
- MIC (Curvularia lunata [23]): > 80 µM
- inhibition zone (IZ) (Aspergillus flavus [24]): inactive
- diameter of the inhibition zone (DIZ) (Pseudomonas aeruginosa [25]): inactive
- diameter of the inhibition zone (DIZ) (Pseudomonas aeruginosa [26]): inactive
- inhibition in vivo at 200 mg/kg (Mus musculus [27]): 12.9%
- inhibition zone (IZ) (Trichoderma viride [28]): inactive
- zone of inhibition at 80 µM (Bacillus cereus [29]): 9 mm
- inhibition zone (IZ) (Curvularia lunata [30]): inactive

— ChEMBL document CHEMBL2384906, “Biological activity, design, synthesis and structure activity relationship of some novel derivatives of curcumin containing sulfonamides” (Eur J Med Chem, 2013)
